From PubChem BioAssay
Hits are enriched below; roughly 2.1% of the tested compounds scored in any of these assays.
Runt-SMMHC FRET – blocks binding of human RUNX1 Runt domain to CBFb-SMMHC. inhibition, % at 20 µM. Cerulean-Runt/Venus-CBFb-SMMHC FRET ratio 530/480, 1 h. hit rate 0.74% among 220,000;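 active means mean inhibition across duplicate retests at 20 µM reaching about 50%, limit read from the data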;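 further: 0% = DMSO wells and 100% = wells with excess untagged CBFb-SMMHC; inhibitors lower the FRET ratio by blocking Runt binding to CBFb-SMMHC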
RanGTP-Imp inh – disruptors of Ran-importin-beta complex formation – biochemical, FRET, CFP-Ran, YFP-importin-beta, homogeneous, primary screen. cell-free CFP-Ran/YFP-importin-beta FRET ratio. inhibition, % (concentration not given with the values). hit rate 1.1% among 300,000. AID 2216;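 active means more than half of the replicate wells show a fall in the fluorescence ratio signal beyond about 16%, limit read from the data, passing the limit was not always enough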;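 further: 0% = DMSO wells and 100% = Ran loaded with GDP instead of GTP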
Runt-CBFb FRET – inhibitors of human RUNX1 Runt domain binding to CBFb; Q01196+Q13951; Cerulean-Runt/Venus-CBFb FRET ratio 530/480, 1 h; inhibition, % at 20 µM; hit rate 0.46% among 220,000; AID 1496;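 active means inhibition over about 50% at 20 µM in the single-dose screen, limit read from the data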;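 further: 0% = DMSO wells and 100% = excess unlabeled CBFb competitor control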
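Schedule: protein complex preformed 1 h, compound exposure 1 h, room temperature, dark; test system: Cerulean-labeled Runt domain protein; amount: 100 nM per protein; buffer or medium: Tris 50 mM pH 7.5, KCl, K2SO4, 0.01% BSA; read-out: loss of energy transfer signal; detection: FRET fluorescence; controls: 5 µM unlabeled CBFb as full-inhibition high control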
Hck-Nef inh – blocks Nef-activated human Hck kinase; P08631; Recombinant Hck-YEEI plus Nef, Z-Lyte FRET kinase assay; inhibition, % at 20 µM; hit rate 0.68% among 220,000;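 active means Hck-Nef kinase inhibition above about 50%, limit read from the data; inactive means inhibition below that limit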;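 further: 0% = DMSO with Hck plus Nef and 100% = Hck alone without Nef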
Target sequence (P08631 whole entry, looked up): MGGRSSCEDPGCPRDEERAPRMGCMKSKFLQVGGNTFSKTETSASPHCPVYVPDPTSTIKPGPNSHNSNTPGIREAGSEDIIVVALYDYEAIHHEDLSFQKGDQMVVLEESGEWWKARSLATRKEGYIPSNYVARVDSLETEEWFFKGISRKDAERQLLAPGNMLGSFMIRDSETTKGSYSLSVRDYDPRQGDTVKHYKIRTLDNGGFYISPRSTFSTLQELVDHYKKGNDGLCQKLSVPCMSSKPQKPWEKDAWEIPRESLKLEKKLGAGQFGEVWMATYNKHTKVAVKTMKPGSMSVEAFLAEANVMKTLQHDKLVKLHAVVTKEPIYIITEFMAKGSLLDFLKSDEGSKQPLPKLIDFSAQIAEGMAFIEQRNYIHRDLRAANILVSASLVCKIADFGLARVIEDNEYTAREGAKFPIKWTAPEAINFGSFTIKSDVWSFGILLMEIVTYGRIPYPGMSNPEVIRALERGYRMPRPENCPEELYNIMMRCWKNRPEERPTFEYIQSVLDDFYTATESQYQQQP
TbHK1 inh – T. brucei hexokinase 1 inhibition; hit rate 0.11% among 220,000; recombinant TbHK1, G6PDH-coupled NADH A340; inhibition, % at 10 µM;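 active means inhibition of 50% or more in the single-dose primary screen; inactive means inhibition below 50%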
p97 ATPase inh – human p97 ATPase inhibition; P55072; recombinant p97 ATPase, Kinase-Glo ATP luminescence, 3 h; inhibition, % at 8 µM; hit rate 0.42% among 220,000; AID 1481; in the data active means inhibition above about 15%;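 further: 0% = DMSO vehicle and 100% = wells lacking enzyme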
Runt-CBFb TRFRET – Runt-CBFb binding inhibition; TR-FRET RUNX1 Runt domain-CBFb binding; shares compounds with Runt-CBFb FRET; hit rate 20% among 480; AID 1502; inhibition, % at 20 µM; in the data active means inhibition above about 40%
YIC counter – counter-screen YIC FRET for RanGTP-importin-beta inhibitors | shares compounds with RanGTP-Imp inh | Purified YIC probe, intramolecular FRET ratio YFP/CFP | IC50, µM | hit rate 40% among 1,000;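 active means fitted half-maximal inhibitory concentration no more than tenfold above the top dose tested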
Hck-Nef confirm – Hck-Nef kinase inhibition, confirmation; hit rate 28% among 1,300; AID 463188; calls only at 10 µM; Recombinant Hck-YEEI:Nef, Z-Lyte FRET kinase assay; shares compounds with Hck-Nef inh;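 active means average inhibition of at least 50%, with Z-scores no higher than 3 in both the phospho-tyrosine peptide and fluorescence counterscreens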
* marks the source's active call; other numbers are inactive results; i = inactive; . = not tested or not shown; + = active, no number.

SMILES | Runt-SMMHC FRET | RanGTP-Imp inh | Runt-CBFb FRET | Hck-Nef inh | TbHK1 inh | p97 ATPase inh | YIC counter | others
CCCCCCNC(=O)c1c(N)n(/N=C/c2ccco2)c2nc3ccccc3nc12 | . | . | . | 22 | -30 | -2 | .
Cc1ccc(-c2nnn(CC(=O)N(c3ccccc3)C(C(=O)NCC3CCCO3)c3ccc(Cl)cc3)n2)cc1 (configuration not stated) | 1 | 21* | -4 | 1 | -7 | 0 | >50
CCCSc1nnc(-c2c[nH]c3ccccc23)n1CC | 4 | 17* | 1 | 3 | -1 | 6 | >50
Cc1cnc(NC(=O)Cc2ccc(C)c(C)c2)s1 | . | -1 | . | . | . | . | .
COc1ccc(-c2csc3ncnc(N4CCN(c5ccc(OC)cc5)CC4)c23)cc1 | . | 22* | . | . | . | . | >50
COC(=O)c1ccc(C(=O)OC)c(N)c1 | 110* | . | 68* | 86* | -10 | 2 | . | Runt-CBFb TRFRET=43*
Cc1ccc2sc(N(CCCN(C)C)C(=O)CN3C(=O)c4ccccc4C3=O)nc2c1C | 2 | 2 | 0 | -18 | 11 | -5 | .
c1ccc2c(c1)nc(NCC1CCCO1)c1nnnn12 (configuration not stated) | 28 | 23* | 18 | 0 | 3 | 5 | 28*
O=C(O)c1ccc(N/N=C/c2ccc(-c3cccc(Cl)c3)o2)cc1 | 80* | 68* | 58* | 53* | -12 | 8 | . | Runt-CBFb TRFRET=25;Hck-Nef confirm=i
CN1/C(=C\C(=S)NC(=O)c2cccc(Br)c2)C(C)(C)c2ccccc21 | -22 | 0 | -1 | 0 | -7 | 0 | .
Cc1cccc(Oc2nc3ccccn3c(=O)c2/C=C(\C#N)C(=O)NC2CCS(=O)(=O)C2)c1C (configuration not stated) | . | 12 | . | . | . | . | .
COc1ccc(-c2ccc(-c3noc(C)n3)c(OC)n2)cc1 | 3 | 0 | 0 | 0 | -12 | 5 | .
Cc1ccc2nc(NCCNC(=O)c3ccccc3)c(C#N)cc2c1 | . | 49* | . | . | . | . | 4.7*
COC(=O)CCC(=O)OC1(C)C(=O)C=C2C=C(C3CC3)N(Cc3ccc(OC)cc3)C=C2C1=O (configuration not stated) | 21 | 20* | 17 | 16 | -40 | . | 20*
Cc1ccc(S(=O)(=O)CC(=O)Nc2ccc3nc(C)sc3c2)cc1 | . | 1 | . | . | . | . | .
COc1cccc(-c2cc(C(F)(F)F)n3nc(C(=O)Nc4c(C)n(C)n(-c5ccccc5)c4=O)cc3n2)c1 | 2 | 13 | -3 | 19 | -4 | 4 | .
NNc1nc2sc3c(c2c(=O)n1C1CCCCC1)CCN(Cc1ccccc1)C3 | 54* | 28* | 74* | 0 | -19 | 3 | 0.92*
CCOC(=O)c1sc(Nc2nc3c(F)cccc3s2)cc1C | 148* | 10 | 98* | 29 | -35 | 3 | . | Runt-CBFb TRFRET=-4
Cc1ccc(CNC(=O)C2CCN(c3nnc(N4CCCC4=O)s3)CC2)cc1 | . | -1 | . | . | . | . | .
Cc1cc(C)nc(SCNC(=O)c2ccccc2)n1 | 18 | -6 | 69* | 8 | -2 | 0 | . | Runt-CBFb TRFRET=-14
Nc1nc(N)c(N=Nc2ccc(Cl)cc2)c(=O)[nH]1 | -3 | -3 | 2 | -3 | -2 | 4 | .
CC1CCN(c2cc(=O)n(C3CCCCC3)c(=O)[nH]2)CC1 | 0 | 31* | 1 | 1 | -7 | 5 | >50
Cc1cc(C)c2sc(NC(=O)C3=COCCO3)nc2c1 | . | 3 | . | . | . | . | .
CCOc1cc(/C=C\c2nc(O)c([N+](=O)[O-])c(=O)[nH]2)ccc1OC(C)C | . | 7 | . | . | . | . | .
Cc1ccccc1CC1(CO)CCCN(Cc2nc(-c3cccs3)oc2C)C1 (configuration not stated) | -4 | 0 | -2 | 21 | 2 | -7 | .
SMILES | Runt-SMMHC FRET | RanGTP-Imp inh | Runt-CBFb FRET | Hck-Nef inh | TbHK1 inh | p97 ATPase inh | YIC counter | others
CCOC(=O)c1sc(Nc2nc3c(OC)cccc3s2)nc1C | 82* | 2 | 84* | 67* | -9 | 2 | . | Runt-CBFb TRFRET=5;Hck-Nef confirm=i
CC(=O)N1CCc2c(sc(NC(=O)Cc3ccc(F)cc3)c2C(N)=O)C1 | . | 8 | . | . | . | . | .
CSc1nnc(CCNS(=O)(=O)c2ccc(Br)cc2)n1C | . | 2 | . | . | . | . | .
COC(=O)c1sc(-c2ccc(Cl)cc2)cc1NC(=O)COCC(=O)O | -2 | 1 | 2 | 18 | -33 | -1 | .
CCCn1c(O)c(C=Nc2ccccc2)sc1=S | 49 | 27* | 21 | 12 | -2 | 5 | 12*
COc1ccc2nc(C)c3cc(C)oc3c2c1 | 0 | . | 2 | 0 | -3 | -2 | .
C=CCn1c(-c2cccs2)nc2nc3ccccc3nc21 | 126* | 12 | 55* | 72* | -23 | -5 | . | Runt-CBFb TRFRET=-15;Hck-Nef confirm=i
COc1ccc([N+](=O)[O-])cc1NC(=O)CSc1nc(C)cc(C)n1 | 46 | -2 | 57* | 2 | -5 | 5 | . | Runt-CBFb TRFRET=16
CCCS(=O)(=O)N1CCCC(C(=O)NCCCN(C)c2ccccc2)C1 (configuration not stated) | 2 | 1 | 57* | 2 | -2 | -2 | . | Runt-CBFb TRFRET=8
COc1ccc(C2CC(=O)C3=C(C2)Nc2ccccc2N(C(=O)C2CC2)C3c2cccnc2)cc1OC (configuration not stated) | 5 | -1 | 1 | 1 | -59 | 6 | .
COc1ccc(NC(=O)C2(S(=O)(=O)c3ccc(C)cc3)CC2)cc1OC | . | -2 | . | . | . | . | .
O=C(Nc1cnc2ccccc2c1)c1ccncc1 | -2 | 3 | 3 | 6 | -5 | 6 | .
Cc1cc(C)c2c(N)c(C(=O)c3ccc(Cl)cc3Cl)sc2n1 | -14 | 4 | 6 | 2 | 14 | 5 | .
COCc1cc(CN2CCN(C)CC2)c(O)c2ncccc12 | -14 | 26* | 0 | 4 | 3 | 3 | >50
COC(=O)c1c(NC(=O)c2ccc([N+](=O)[O-])o2)sc2c1CCN(C(C)C)C2 | . | 16* | . | . | . | . | >50
COc1ccc(C2=C/C(=C/c3cccnc3)C(=O)O2)cc1OC | -60 | -15 | -16 | -2 | -10 | 1 | .
COc1c(O)c(O)c2oc(-c3ccccc3)cc(=O)c2c1OC | 53* | -2 | 58* | 66* | -14 | 3 | . | Runt-CBFb TRFRET=65*;Hck-Nef confirm=+
CCS(=O)(=O)c1nc(S(=O)(=O)c2ccc(C)cc2)c(NCc2ccccn2)s1 | -4 | 16* | 8 | -1 | -13 | 5 | >50
CCN1CCN(Cc2c(O)c(Cl)cc3c(C)cc(=O)oc23)CC1 | 168* | 27* | 94* | 149* | -17 | -2 | 39* | Runt-CBFb TRFRET=18
COc1ccc(-c2ccc(-c3noc(-c4ccc(OC)c(OC)c4)n3)c(OC)n2)cc1 | 4 | . | 3 | . | . | . | .
CSc1nc(-c2ccc(N(C)C)cc2)c(C#N)c(=O)n1C | 85* | 17* | 48 | -45 | -11 | 4 | 9.4*
CC1Cc2cc(S(=O)(=O)NCc3ccccc3)ccc2N1C(=O)C1CC1 (configuration not stated) | . | 18* | . | . | . | . | >50
